This passage reports inhibition, IC50 and Ki results from ChEMBL document CHEMBL3352649, “2,2'-Dihydroxybenzophenones and their carbonyl N-analogues as inhibitor scaffolds for MDR-involved human glutathione transferase isoenzyme A1-1” (Bioorg Med Chem, 2014).

The target of assay [1] is T1, Glutathione S-transferase A1 (Homo sapiens) (UniProt P08263).
T1 sequence (whole entry): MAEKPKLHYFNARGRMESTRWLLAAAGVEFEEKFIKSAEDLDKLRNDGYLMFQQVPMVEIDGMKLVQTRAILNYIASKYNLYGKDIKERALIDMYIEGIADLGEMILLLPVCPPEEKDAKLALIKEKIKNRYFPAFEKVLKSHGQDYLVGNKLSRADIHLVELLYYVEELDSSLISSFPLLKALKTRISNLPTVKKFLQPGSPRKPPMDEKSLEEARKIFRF
The experiment in a line: Inhibition of human GSTA1 activity assessed as conjugation between CDNB and GSH at 25 uM. An outline of the steps: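 1 mL of 100 mM potassium phosphate pH 6.5, 0.75 µmol GSH, 25 nmol compound (from 5 mM DMSO stock), enzyme; 1 min at 25 °C, then 0.3 µmol CDNB. Read at 340 nm. Remaining activity is relative to a 5 µL DMSO replacement, mean of three assays.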

Assay [2] deals with T2, Glutathione S-transferase A1 (Homo sapiens, UniProt P08263).
T2 sequence (P08263 whole entry): T1 sequence (whole entry)
The experiment in a line: Inhibition of human GSTA1 activity assessed as conjugation between CDNB and GSH.

Assay [3] concerns the target T2, Glutathione S-transferase A1. The experiment in a line: Mixed-type inhibition of human GSTA1 activity by double reciprocal Lineweaver-Burk graph.

The term inhibition denotes how much of the control response was suppressed. The term IC50 denotes the midpoint of a concentration-inhibition curve. One may read the Ki as the dissociation constant of the complex between target and ligand, obtained from inhibition or displacement. Higher therefore signals a looser hold on the target.

In the case of `O=C(c1ccccc1O)c1ccccc1O`, the inhibition in assay [1] is 0%.

For the compound `O=C(c1ccccc1O)c1cc(Br)ccc1O`, the inhibition in assay [1] turned out to be 87.7%. For the same compound, the IC50 in assay [2] was 240 nM. The compound also had an inhibition constant (Ki) in assay [3] of 360 nM.
